Experimental data collected from several papers.
Each line is one published result; the experiments were not run side by side.
Organism: Escherichia coli
Read-out: microbial growth

With `C[C@@H](O)[C@H]1C(=O)N2C(C(=O)O)=C(SCCN=CN)C[C@H]12` the MIC was 0.5 µM (broth dilution; KCTC1682; 16 h).
`N=C(N)c1cccc(OCc2ccc(COc3cccc(C(=N)N)c3)cc2)c1` has an MIC of 200 µg/mL (broth dilution; ATCC25922).
For `Clc1ccc(Cn2c(-c3ccc(Cl)cc3)nc3ccccc32)cc1`, the MIC was 16 µg/mL (broth dilution; ATCC25922).
With `N=C(N)c1ccc(OCCS(=O)(=O)CCOc2ccc(C(=N)N)cc2)cc1` the MIC was greater than 200 µg/mL (broth dilution; BW25113).
`CCCCCCCCCCCC(=O)Oc1c(C)c(O)c(C(=O)/C=C/c2ccccc2)c(OC)c1C` gave an MIC of 5000 µg/mL (broth dilution; ATCC25922).
The MIC of `Clc1cccc(NCc2ccc(Oc3ccccn3)cc2)c1` is reported as greater than 25 µg/mL.
For `CC(C)Oc1c(NC(=O)c2ccc(NC(=O)[C@H](CC(N)=O)NC(=O)c3cccc(-c4cccc(C#N)c4)c3)cc2)ccc(C(=O)Nc2ccc(C(=O)O)cc2)c1O`, the MIC was greater than 64 µg/mL (DSM1116).
With `CC1=NN(CNc2c(O)c(S(=O)(=O)O)cc3ccccc23)C(=O)C1=NNn1c(-c2ccccc2)nc2ccccc2c1=O` the MIC was 41.8 µM (broth dilution; 24 h).
With `C=CCn1c(-c2ccc([N+](=O)[O-])cc2)nc2ccccc21` the MIC was 64 µg/mL (broth dilution; ATCC25922).
The MIC of `N=C(N)c1ccccc1OCc1ccc(COc2ccccc2C(=N)N)cc1` is reported as greater than 200 µg/mL (broth dilution; BW25113).
With `Cc1c(CN(C)C(=O)/C=C/c2cnc3c(c2)CC(NC(=O)OC(C)(C)C)C(=O)N3)oc2ccccc12` (stereo not drawn) the MIC was greater than 32 µg/mL (broth dilution; BAA2340; clinical isolate).
For `NC1CCCCc2c1[nH]c1ccc(Cl)c(Cl)c21` (stereo not drawn), the MIC was 16 µg/mL (broth dilution; ATCC25922).
The MIC of `O=[N+]([O-])c1ccc(-c2nc3ccccc3n2Cc2ccccc2)cc1` is reported as 64 µg/mL (broth dilution; ATCC25922).
With `CO[C@@H](C(N)=O)[C@H](NC(=O)c1ccc(NC(=O)c2ccc(C#N)cc2)cc1)C(=O)Nc1ccc(C(=O)Nc2ccc(C(=O)Nc3ccc(C(=O)O)cc3)c(O)c2OC(C)C)cc1` the MIC was less than 0.03 µg/mL (DSM1116).
For `COc1cccc(-c2nc3ccc(C)cc3[nH]2)c1`, the MIC was 128 µg/mL (broth dilution; ATCC25922).
With `N=C(N)c1ccc(OCc2cc(COc3ccc(C(=N)N)cc3)cc(-c3ccccc3)c2)cc1` the MIC was 100 µg/mL (broth dilution; W3110).
For `CCCCCCC/C=C/C(=O)N1C(=O)/C(=C(/C)O)C(=O)C1CCCCN` (stereo not drawn), the MIC was greater than 200 µg/mL (K12; K12).
`Cc1ccc2nc(-c3ccc(Cl)cc3Cl)[nH]c2c1` has an MIC of 64 µg/mL (broth dilution; ATCC25922).
The MIC of `N=C(N)c1cccc(OCCCCCOc2cccc(C(=N)N)c2)c1` is reported as greater than 200 µg/mL (BW25113).
`O=C(Nc1ncc([N+](=O)[O-])s1)c1cccc(C(F)(F)F)c1` gave an MIC of less than 50 µM.
The MIC of `Cc1ccc2nc(-c3cccc([N+](=O)[O-])c3)[nH]c2c1` is reported as 256 µg/mL (broth dilution; ATCC25922).
`Cc1ccc(C)n1-c1ccc(C(=O)NNC=O)cc1` gave an MIC of 31.2 µg/mL (broth dilution; ATCC10536; 18 h).
`N=C(N)c1ccc(OCc2ccc3ccc(COc4ccc(C(=N)N)cc4)cc3c2)cc1` gave an MIC of greater than 200 µg/mL (BW25113; 20 h).
With `COc1c(C)c(OS(=O)(=O)c2ccc3ccccc3c2)c(C)c(OS(=O)(=O)c2ccc3ccccc3c2)c1C(=O)/C=C/c1ccccc1` the MIC was 5000 µg/mL (broth dilution; ATCC25922).
The MIC of `CCOc1ccc(-c2nc3cc(-c4nc5cc(N6CCN(C)CC6)ccc5[nH]4)ccc3[nH]2)cc1` is reported as 8 to 16 µg/mL (broth dilution; 25922; 24 h).
For `C[C@@H](O)[C@H]1C(=O)N2C(C(=O)O)=C(S[C@@H]3CN[C@H](C(=O)N(C)C)C3)[C@H](C)[C@H]12`, the MIC was no more than 0.125 µg/mL (broth dilution; ATCC35218).
`CCCCCCC/C=C/C(=O)N1C(=O)/C(=C(\O)C2CCNCC2)C(=O)C1CC(C)C` (stereo not drawn) gave an MIC of 25 µg/mL (K12; K12).
For `CC(C)Oc1c(NC(=O)c2ccc(NC(=O)[C@H](CC(N)=O)NC(=O)c3ccc(NC(=O)c4ccc(NC(=O)c5ccc([N+](=O)[O-])cc5)cc4)cc3)cc2)ccc(C(=O)Nc2ccc(C(=O)O)cc2)c1O`, the MIC was 0.5 µg/mL (DSM1116).
`CC1(C)S[C@@H]2[C@H](NC(=O)[C@H](N)c3ccccc3)C(=O)N2[C@H]1C(=O)O` has an MIC of 4 µg/mL (broth dilution; MG1655).
For `O=C(CCCCCCCC[P+](c1ccccc1)(c1ccccc1)c1ccccc1)Nc1ccc(O)c(O)c1.[Br-]`, the MIC was greater than 32 µg/mL (broth dilution; ATCC25922; 18 h).
For `CC(C)Oc1c(-n2cc(-c3ccc(NC(=O)C(CC(N)=O)NC(=O)c4ccc(NC(=O)c5ccc(C#N)cc5)cc4)cc3)nn2)ccc(C(=O)Nc2ccc(C(=O)O)cc2)c1O` (stereo not drawn), the MIC was 0.06 µg/mL (DSM1116).
With `N=C(N)c1ccc(OCCSCCOc2ccc(C(=N)N)cc2)cc1` the MIC was greater than 200 µg/mL (broth dilution; BW25113).
The MIC of `CCCCCCC#Cc1cncc(-c2nnc(SCc3ccc([N+](=O)[O-])o3)n2C)c1` is reported as no less than 20 µg/mL.
With `Brc1cccc(NCc2ccc(Oc3ccccn3)cc2)c1` the MIC was greater than 50 µg/mL.
With `CC1=NN(CNc2ccccc2[N+](=O)[O-])C(=O)C1=NNn1c(-c2ccccc2)nc2ccccc2c1=O` the MIC was 50.4 µM (broth dilution; 24 h).
With `c1cncc(-c2nc3ccccc3[nH]2)c1` the MIC was 64 µg/mL (broth dilution; ATCC25922).
With `COc1cc(Cc2cnc(N)nc2N)cc(OC)c1OC` the MIC was roughly 0.2 µM.
With `C[C@H]1COc2c(N3CCN(C)CC3)c(F)cc3c(=O)c(C(=O)O)cn1c23` the MIC was no more than 0.03 µg/mL (agar dilution; ATCC25).
`CCn1cc(C(=O)O)c(=O)c2cc(F)c(N3CCNCC3)cc21` has an MIC of no more than 1 µg/mL (broth dilution; ATCC10536; 18 h).
For `CC(C)COc1c(NC(=O)c2ccc(NC(=O)[C@H](CC(N)=O)NC(=O)c3ccc(NC(=O)c4ccc(C#N)cc4)cc3)cc2)ccc(C(=O)Nc2ccc(C(=O)O)cc2)c1O`, the MIC was 0.25 µg/mL (DSM1116).
The MIC of `N=C(N)c1ccc(OCCCCCCCCCOc2ccc(C(=N)N)cc2)cc1` is reported as greater than 25 µg/mL (broth dilution; BW25113).
`CC(C)Oc1c(NC(=O)c2ccc(NC(=O)[C@H](CC(N)=O)NC(=O)c3ccc(NC(=O)c4ccc(C#N)cc4)cc3)cc2)ccc(C(=O)Nc2cccc(C(=O)O)c2)c1O` has an MIC of 0.5 µg/mL (DSM1116).
The MIC of `Clc1ccc(-c2nc3ccccc3n2Cc2ccccc2)cc1Cl` is reported as 64 µg/mL (broth dilution; ATCC25922).
With `O=C(Cc1cc(O)c(O)c(O)c1)NCCCCCCCC[P+](c1ccccc1)(c1ccccc1)c1ccccc1.[Br-]` the MIC was greater than 32 µg/mL (broth dilution; ATCC25922; 18 h).
The MIC of `CC(C)Oc1c(NC(=O)c2ccc(NC(=O)[C@H](CC(N)=O)NC(=O)c3ccc(NC(=O)C(C)Sc4ccc(C#N)cc4)cc3)cc2)ccc(C(=O)Nc2ccc(C(=O)O)cc2)c1O` (stereo partly drawn) is reported as 0.25 µg/mL (DSM1116).
